# IDH1 R132H inh = inhibitors of human IDH1 R132H | O75874 | inhibition, % at 10 µM | AID 624101 | IDH1 R132H reductase, diaphorase/resazurin fluorescence, 60 min | 70,000 tested, 0.18% active; in the data active = inhibition above about 34%; inconclusive = no clear call, values can overlap the other calls; inactive = below about 11%;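 note: 0% = DMSO and 100% = no enzyme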
# Target sequence (O75874 whole entry R132H): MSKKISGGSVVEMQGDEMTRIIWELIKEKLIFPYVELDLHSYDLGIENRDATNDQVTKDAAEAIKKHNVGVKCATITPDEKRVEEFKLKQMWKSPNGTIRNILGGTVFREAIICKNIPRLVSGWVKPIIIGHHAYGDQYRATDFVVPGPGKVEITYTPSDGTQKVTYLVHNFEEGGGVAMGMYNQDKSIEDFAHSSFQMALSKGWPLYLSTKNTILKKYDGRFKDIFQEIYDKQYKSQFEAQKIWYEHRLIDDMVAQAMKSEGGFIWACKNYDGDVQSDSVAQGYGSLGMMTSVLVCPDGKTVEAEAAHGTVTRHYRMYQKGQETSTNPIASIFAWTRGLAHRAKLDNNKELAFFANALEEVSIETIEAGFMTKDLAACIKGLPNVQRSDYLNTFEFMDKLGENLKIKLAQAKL
# KDM4C inh = KDM4C (human) demethylase inhibition; Q9H3R0; GST-KDM4C 2-372, H3K9me3 peptide, LANCE TR-FRET; inhibition, % at 12.5 µM; 96,000 tested, 0.15% active; AID 720574;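 active = mean replicate inhibition above about 25%, with at least 55% of replicates also reaching it, limit read from the data, passing the limit was not always enough; inconclusive = only one of those two conditions met; inactive = neither condition met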
#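 Material: N-terminal GST-fused human GASC-1 (KDM4C) fragment, residues 2-372. Input: 10 nM enzyme. Incubation: enzyme reaction 30 min, then detection 60 min, both room temperature. Doses: one test concentration per compound. Read-out basis: inhibition from TR-FRET ratio decrease. Detection: LANCE TR-FRET, excitation 340 nm, emissions 618 and 671 nm.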
# T cruzi growth-1 = T. cruzi proliferation inhibition; inhibition, % at 8.34 µM; T. cruzi beta-gal in NIH3T3, GalScreen luminescence, 90 h; 77,000 tested, 5.9% active;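 active = mean inhibition above about 93%, with at least 55% of replicates each passing it, limit read from the data, passing the limit was not always enough; inconclusive = only one of those two conditions holds; inactive = neither condition holds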
# T cruzi growth-2 = inhibitors of T. cruzi proliferation; 5,600 tested, 72% active; inhibition, % at 8.35 µM; T. cruzi beta-gal in NIH3T3, GalScreen luminescence, 90 h; AID 651739; shares compounds with T cruzi growth-1;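 active = mean replicate inhibition above about 95% and at least 55% of replicates individually reaching it, limit read from the data; inconclusive = only one of the two criteria is met; inactive = neither criterion is met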
# T cruzi growth-3 = blocks T. cruzi growth in NIH3T3 host cells | shares compounds with T cruzi growth-1 | T. cruzi beta-gal in NIH3T3, GalScreen luminescence, 90 h | inhibition, % at 2.09 µM | 5,600 tested, 21% active | AID 651740;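 active = mean inhibition above about 95%, with at least 55% of replicates also reaching it, limit read from the data; inconclusive = meets just one of the two conditions; inactive = meets neither condition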;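 note: plate controls were neutral control median for no effect and positive control median for full effect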
# NIH3T3 tox = NIH/3T3 (mouse) viability loss. cytotoxicity (signal decrease), % at 8.35 µM. shares compounds with T cruzi growth-1. 5,600 tested, 14% active. NIH/3T3 viability, CellTiter-Glo ATP luminescence, 90 h;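 active = mean signal decrease across replicates above about 35% based on untreated-well scatter, with enough replicates individually passing, limit read from the data; inconclusive = no rule stated though some were filed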;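 note: 0% = median of neutral control wells and 100% = median of positive control wells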
# NIH3T3 tox 2 = cytotoxicity in mouse NIH/3T3 fibroblasts; AID 651744; inhibition, % at 24.9 µM; shares compounds with T cruzi growth-1; 5,600 tested, 56% active; NIH/3T3 viability, CellTiter-Glo ATP luminescence, 90 h;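 active = mean loss of cell viability signal at or above a set limit, and enough replicates individually reaching it; inconclusive = meets only the mean limit or only the replicate share; inactive = meets neither condition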;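 note: 0% = median of neutral control wells and 100% = median of positive control wells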
# Active calls of the source: *; ? = inconclusive; nt = no result given; ! = a repeat was not active. The entries come from a sample that favours hits as a whole.
SMILES,IDH1 R132H inh,KDM4C inh,T cruzi growth-1,T cruzi growth-2,T cruzi growth-3,NIH3T3 tox,NIH3T3 tox 2
CCNC(=O)C[C@H]1CC[C@@H](NC(=O)C2CC2)[C@H](CO)O1,1,0,-9,nt,nt,nt,nt
C[C@H](CO)N1C[C@H](C)[C@H](CN(C)Cc2ccccn2)Oc2ncc(C#CCC3CCCC3)cc2C1=O,2,6,65,nt,nt,nt,nt
CCC(=O)N1[C@@H]2c3cccc(=O)n3C[C@@H]2[C@@H](CO)[C@@H]1C(=O)N1CCCCC1,nt,0,-46,nt,nt,nt,nt
CC(C)CC#Cc1ccc2c(c1)O[C@H](CN(C)CC1CC1)[C@H](C)CN([C@@H](C)CO)S2(=O)=O,-2,-1,?,100*,90,40*,107*
N#Cc1cccc(-c2ccc([C@H]3[C@H]4CN(C(=O)Nc5cccc(F)c5)CCCCN4[C@H]3CO)cc2)c1,nt,-4,122*,110*,60,-6,-8
CNC[C@@H]1Oc2ccc(NC(=O)Cn3cnnn3)cc2CC(=O)N([C@@H](C)CO)C[C@H]1C,2,-1,nt,nt,nt,nt,nt
O=C(Nc1ccc(C(F)(F)F)cc1)N[C@H]1CC[C@H](CCNC(=O)c2ccccc2F)O[C@H]1CO,0,0,5,nt,nt,nt,nt
C[C@H](CO)N1C[C@H](C)[C@H](CN(C)C(=O)Nc2ccc(C(F)(F)F)cc2)Oc2ccc(NC(=O)Cc3ccccc3)cc2CC1=O,nt,0,52,nt,nt,nt,nt
O=C(C[C@@H]1CC[C@H]2[C@@H](COC[C@@H](O)CN2Cc2cc(F)ccc2F)O1)N[C@H]1CCN(Cc2ccccc2)C1,nt,-5,49,nt,nt,nt,nt
OC[C@H]1[C@@H](c2ccc(C#CC3(O)CCCC3)cc2)[C@H]2CN(Cc3ccncc3)CCCCN21,nt,1,5,nt,nt,nt,nt
CCOC(=O)N(C)C[C@H]1OCc2cn(nn2)CCCC(=O)N([C@@H](C)CO)C[C@@H]1C,-1,0,6,nt,nt,nt,nt
C[C@@H]1CN([C@H](C)CO)S(=O)(=O)c2ccc(C3=CCCC3)cc2O[C@H]1CN(C)Cc1cncnc1,3,0,44,nt,nt,nt,nt
C[C@@H]1CN([C@H](C)CO)C(=O)c2cc(NC(=O)Nc3ccccc3)ccc2O[C@@H](C)CCCCO[C@H]1CN(C)S(=O)(=O)c1ccccc1,0,0,32,nt,nt,nt,nt
C[C@@H]1CN([C@H](C)CO)C(=O)c2cc(NS(C)(=O)=O)ccc2O[C@@H](C)CCCCO[C@@H]1CN(C)Cc1ccc(Cl)c(Cl)c1,-4,-1,87,nt,nt,nt,nt
C[C@H](CO)N1C[C@H](C)[C@H](CN(C)S(=O)(=O)c2cccs2)OCCCC[C@H](C)Oc2ccc(NC(=O)NC3CCCCC3)cc2C1=O,-1,-1,101*,88,24,22,-6
N#C[C@@H]1[C@H](c2ccc(-c3cccc(F)c3)cc2)[C@@H](CO)N1c1nc(-c2ccccc2)cs1,nt,-5,nt,nt,nt,nt,nt
C[C@H](CO)N1C[C@H](C)[C@H](CN(C)S(=O)(=O)c2cn(C)cn2)Oc2ncc(C#Cc3ccccc3)cc2C1=O,-3,nt,30,nt,nt,nt,nt
Cc1cccc(S(=O)(=O)N(C)C[C@@H]2OCc3ccccc3-c3c(n(C)c4ccccc34)C(=O)N([C@@H](C)CO)C[C@@H]2C)c1,-1,-1,100*,103*,87,-9,80*
CN(C)C(=O)C[C@@H]1CC[C@@H]2[C@H](COC[C@@H](O)CN2C(=O)C2CCCC2)O1,nt,-4,-25,nt,nt,nt,nt
CC(C)CC#Cc1ccc2c(c1)O[C@H](CN(C)Cc1ccncc1)[C@@H](C)CN([C@H](C)CO)S2(=O)=O,0,2,122*,104*,104*,30,105*
O=S(=O)(c1ccccc1)N1CCCCN2[C@H](CO)[C@H](c3ccc(C#Cc4ccccn4)cc3)[C@H]2C1,nt,1,72,nt,nt,nt,nt
CCCNC(=O)[C@H]1[C@H](CO)[C@H]2Cn3c(ccc(C4=CCCC4)c3=O)[C@@H]1N2Cc1ccncc1,nt,1,99*,41,29,10,10
